Measured values reported in ChEMBL document CHEMBL3421600, “Hupehenols A-E, selective 11β-hydroxysteroid dehydrogenase type 1 (11β-HSD1) inhibitors from Viburnum hupehense” (J Nat Prod, 2015).

Assays:
[1] = biological target: 11-beta-hydroxysteroid dehydrogenase 1 (Homo sapiens, UniProt P28845); experiment: Inhibition of human 11beta-HSD1 overexpressed in microsomal fraction of HEK293 cells assessed as formation of [3H]-cortisol from [3H]-cortisone by scintillation proximity assay in presence of NADPH; type: cell-based
Sequence of 11-beta-hydroxysteroid dehydrogenase 1 (Homo sapiens, UniProt P28845) (P28845 whole entry): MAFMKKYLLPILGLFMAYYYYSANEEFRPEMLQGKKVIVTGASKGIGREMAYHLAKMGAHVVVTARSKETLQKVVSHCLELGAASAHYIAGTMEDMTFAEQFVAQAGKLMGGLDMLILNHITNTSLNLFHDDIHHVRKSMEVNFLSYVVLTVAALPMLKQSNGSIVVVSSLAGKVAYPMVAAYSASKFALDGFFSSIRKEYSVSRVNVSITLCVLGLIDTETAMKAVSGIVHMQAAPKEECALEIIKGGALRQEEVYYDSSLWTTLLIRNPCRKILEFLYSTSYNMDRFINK
Method in brief: (§1)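 Full-length human or murine 11β-HSD1 cDNA cloned into pcDNA3 and stably transfected into HEK-293 cells, selected with G418 (700 μg/mL). Microsomal fraction used as enzyme source. Microsomes incubated with NADPH, [3H]cortisone and compound. [3H]cortisol product captured by monoclonal antibody on protein A-coated SPA beads and read by scintillation proximity. IC50 reported.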

[2] = biological target: T1, 11-beta-hydroxysteroid dehydrogenase type 2 (Mus musculus, UniProt P51661); experiment: Inhibition of mouse 11beta-HSD2 overexpressed in microsomal fraction of HEK293 cells using [3H]-cortisol as substrate by scintillation proximity assay in presence of NAD+
T1 sequence (P51661 whole entry): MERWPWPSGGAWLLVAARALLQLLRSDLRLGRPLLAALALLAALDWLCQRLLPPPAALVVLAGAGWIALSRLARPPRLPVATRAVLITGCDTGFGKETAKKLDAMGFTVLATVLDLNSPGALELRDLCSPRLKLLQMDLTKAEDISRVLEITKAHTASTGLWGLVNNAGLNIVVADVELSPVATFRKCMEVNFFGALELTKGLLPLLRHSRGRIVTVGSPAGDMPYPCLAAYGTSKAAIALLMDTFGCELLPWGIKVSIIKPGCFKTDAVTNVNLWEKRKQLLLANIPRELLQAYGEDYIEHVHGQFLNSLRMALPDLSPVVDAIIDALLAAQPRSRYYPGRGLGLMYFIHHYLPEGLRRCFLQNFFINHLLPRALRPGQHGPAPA
Method in brief: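 Enzyme was murine 11β-HSD2 full-length cDNA in pcDNA3, stably expressed in HEK-293 cells selected with G418 (700 μg/mL). Microsomes from these cells were incubated with [3H]cortisol, NAD+ and compound. Activity was read by scintillation proximity assay and IC50 reported.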

[3] = biological target: 11-beta-hydroxysteroid dehydrogenase 1 (Mus musculus, UniProt P50172); experiment: Inhibition of mouse 11beta-HSD1 overexpressed in microsomal fraction of HEK293 cells assessed as formation of [3H]-cortisol from [3H]-cortisone by scintillation proximity assay in presence of NADPH; type: cell-based; method in brief: as §1
Sequence of 11-beta-hydroxysteroid dehydrogenase 1 (Mus musculus, UniProt P50172) (P50172 whole entry): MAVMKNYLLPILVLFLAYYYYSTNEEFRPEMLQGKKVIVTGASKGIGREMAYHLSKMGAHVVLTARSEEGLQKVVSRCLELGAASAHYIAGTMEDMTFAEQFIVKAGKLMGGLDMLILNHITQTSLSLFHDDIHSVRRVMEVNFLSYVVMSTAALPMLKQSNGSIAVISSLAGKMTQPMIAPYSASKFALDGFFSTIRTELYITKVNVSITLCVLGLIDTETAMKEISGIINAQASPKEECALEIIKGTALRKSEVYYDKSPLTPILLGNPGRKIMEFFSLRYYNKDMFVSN

[4] = biological target: T2, 11-beta-hydroxysteroid dehydrogenase type 2 (Homo sapiens, UniProt P80365); experiment: Inhibition of human 11beta-HSD2 overexpressed in microsomal fraction of HEK293 cells using [3H]-cortisol as substrate by scintillation proximity assay in presence of NAD+
T2 sequence (P80365 whole entry): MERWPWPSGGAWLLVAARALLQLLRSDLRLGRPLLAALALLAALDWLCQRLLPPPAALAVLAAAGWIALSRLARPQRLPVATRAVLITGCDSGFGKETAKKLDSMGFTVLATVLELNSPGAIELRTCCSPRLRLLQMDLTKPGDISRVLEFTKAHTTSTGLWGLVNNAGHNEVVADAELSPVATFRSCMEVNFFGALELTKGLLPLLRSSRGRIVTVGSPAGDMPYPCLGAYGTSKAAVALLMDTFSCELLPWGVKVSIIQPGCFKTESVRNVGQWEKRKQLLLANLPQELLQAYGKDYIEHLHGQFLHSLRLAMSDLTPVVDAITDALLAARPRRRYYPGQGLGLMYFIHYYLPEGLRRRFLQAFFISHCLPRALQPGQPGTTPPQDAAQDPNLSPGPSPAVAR

| Compound | IC50 [1] | IC50 [2] | IC50 [3] | IC50 [4] |
| --- | --- | --- | --- | --- |
| CO[C@@H]1CC(=O)[C@]2(C)[C@@H]1[C@H](O)C[C@@H]1[C@@]3(C)CC[C@H](O)C(C)(C)[C@@H]3CC[C@]12C | 0.194 µM | 292 µM | 2.8 µM |  |
| CC(=O)O[C@@H]1C[C@@H]2[C@@]3(C)CC[C@H](O)C(C)(C)[C@@H]3CC[C@@]2(C)[C@]2(C)C(=O)C=C[C@@H]12 | 0.0341 µM | 217 µM | 7.2 µM |  |
| CC1(C)[C@@H](O)CC[C@]2(C)[C@H]3C[C@@H](O)[C@@H]4C=CC(=O)[C@@]4(C)[C@]3(C)CC[C@@H]12 | 0.395 µM | > 1000 µM | 2.9 µM | 284 µM |

Next, values leading:

| IC50 [1] | IC50 [2] | IC50 [3] | IC50 [4] | Compound |
| --- | --- | --- | --- | --- |
| 0.0153 µM | 155 µM | 3.3 µM |  | CO[C@@H]1CC(=O)[C@]2(C)[C@@H]1[C@H](OC(C)=O)C[C@@H]1[C@@]3(C)CC[C@H](O)C(C)(C)[C@@H]3CC[C@]12C |
| 0.0755 µM | > 1000 µM | 4.7 µM |  | CC(=O)O[C@@H]1C[C@@H]2[C@@]3(C)CC[C@H](O)C(C)(C)[C@@H]3CC[C@@]2(C)[C@]2(C)C(=O)C[C@@H](O)[C@@H]12 |
